According to ChEMBL document CHEMBL4359926, “Design, synthesis, and evaluation of potent novel peroxisome proliferator-activated receptor γ indole partial agonists” (Bioorg Med Chem Lett, 2019):
The source made the active and inactive calls. No cut-off for these calls is given here.

Assays:
[1] = molecular target: T1, PPARgamma2 (peroxisome proliferator-activated receptor gamma) (Homo sapiens, UniProt P37231); test: Transactivation activity at human PPARgamma2 cotransfected with PPRE X3-TK-luc in human HEK293 cells incubated for 24 hrs by luciferase reporter gene assay relative to rosiglitazone; assay type: cell-based
T1 sequence (P37231 whole entry): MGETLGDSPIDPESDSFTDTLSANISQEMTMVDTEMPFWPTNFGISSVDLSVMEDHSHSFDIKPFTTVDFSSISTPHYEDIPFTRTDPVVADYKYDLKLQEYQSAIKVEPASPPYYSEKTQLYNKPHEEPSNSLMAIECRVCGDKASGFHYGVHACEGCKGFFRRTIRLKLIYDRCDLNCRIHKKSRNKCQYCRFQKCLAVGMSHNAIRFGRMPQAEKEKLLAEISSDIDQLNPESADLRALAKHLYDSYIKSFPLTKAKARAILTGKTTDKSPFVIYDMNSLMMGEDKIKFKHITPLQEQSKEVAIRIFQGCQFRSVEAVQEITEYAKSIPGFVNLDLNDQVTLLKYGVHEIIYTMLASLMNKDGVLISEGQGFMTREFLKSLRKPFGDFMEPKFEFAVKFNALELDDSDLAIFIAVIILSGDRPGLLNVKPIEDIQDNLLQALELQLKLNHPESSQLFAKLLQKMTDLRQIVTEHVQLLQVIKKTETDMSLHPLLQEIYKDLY
In short: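 HEK-293 cells grown in DMEM with 4.5 g/liter glucose and 10% bovine calf serum at 37°C, 5% CO₂. Co-transfected with human PPARγ2 plasmid and PPRE X3-TK-luc, then left 16 h. Compounds at 100 to 0.001 μM (10-fold steps), 0.1% DMSO final, for 24 h. Lysate luciferase read by luminescence.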

[2] = molecular target: T2, Peroxisome proliferator-activated receptor gamma (Homo sapiens, UniProt P37231); test: Displacement of fluormone PPAR green tracer ligand from recombinant GST-tagged PPARgamma ligand binding domain (unknown origin) incubated for 4 hrs by competitive fluorescence polarization binding assay
T2 sequence (P37231 whole entry): T1 sequence (P37231 whole entry)

[3] = molecular target: T3, Peroxisome proliferator-activated receptor gamma (Mus musculus) (UniProt P37238); test: Partial agonist activity at PPARgamma in mouse 3T3-L1 cells assessed as decrease in PPARgamma S273 phosphorylation at 10 uM preincubated for 24 hrs followed by TNFalpha stimulation for 3 hrs by Western blotting analysis
T3 sequence (whole entry): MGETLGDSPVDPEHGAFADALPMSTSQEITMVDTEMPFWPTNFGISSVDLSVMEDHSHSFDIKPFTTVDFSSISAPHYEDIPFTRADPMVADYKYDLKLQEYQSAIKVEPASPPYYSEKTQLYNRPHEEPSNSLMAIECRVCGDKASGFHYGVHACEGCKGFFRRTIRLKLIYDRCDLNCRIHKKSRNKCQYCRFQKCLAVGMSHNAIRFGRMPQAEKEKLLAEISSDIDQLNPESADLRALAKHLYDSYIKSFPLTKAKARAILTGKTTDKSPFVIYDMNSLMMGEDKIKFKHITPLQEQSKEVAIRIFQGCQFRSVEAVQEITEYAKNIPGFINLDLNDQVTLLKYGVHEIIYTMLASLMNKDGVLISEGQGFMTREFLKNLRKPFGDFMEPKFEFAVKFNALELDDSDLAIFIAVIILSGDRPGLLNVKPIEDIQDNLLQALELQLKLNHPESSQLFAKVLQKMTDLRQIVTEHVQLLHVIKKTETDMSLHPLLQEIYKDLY

[4] = molecular target: T3, Peroxisome proliferator-activated receptor gamma (Mus musculus); test: Partial agonist activity at PPARgamma in mouse 3T3-L1 cells assessed as decrease in PPARgamma S273 phosphorylation by measuring upregulation of adiponectin mRNA expression at 10 uM by qRT-PCR analysis; assay type: cell-based
[5] = molecular target: T4, Peroxisome proliferator-activated receptor gamma (Mus musculus, UniProt P37238); test: Induction of PPARgamma-mediated adipogenesis in mouse 3T3L1 cells assessed as upregulation of FABP4 mRNA expression at 10 uM by qRT-PCR analysis; assay type: cell-based
T4 sequence (P37238 whole entry): T3 sequence (whole entry)
In short: (§1)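 Confluent 3T3-L1 cells were differentiated in 10% FBS/DMEM with 0.5 mmol/L IBMX, 1 μmol/L dexamethasone and 10 μg/mL insulin plus compounds (10 μM) for 48 h, then 10 μg/mL insulin alone for another 48 h. RNA was extracted and analyzed by qRT-PCR (35 cycles). Relative mRNA was calculated by ΔΔCt normalized to TBP.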

[6] = molecular target: T5, Peroxisome proliferator-activated receptor gamma (Homo sapiens) (UniProt P37231); test: Potency index, ratio of UHC1 IC50 to compound IC50 for displacement of fluormone PPAR green tracer ligand from recombinant GST-tagged PPARgamma ligand binding domain (unknown origin) incubated for 4 hrs by competitive fluorescence polarization binding assay
T5 sequence (whole entry): T1 sequence (P37231 whole entry)

[7] = molecular target: T4, Peroxisome proliferator-activated receptor gamma; test: Induction of PPARgamma-mediated adipogenesis in mouse 3T3L1 cells assessed as upregulation of LPL mRNA expression at 10 uM by qRT-PCR analysis; assay type: cell-based; in short: as §1
[8] = molecular target: T3, Peroxisome proliferator-activated receptor gamma (Mus musculus); test: Partial agonist activity at PPARgamma in mouse 3T3-L1 cells assessed as decrease in PPARgamma S273 phosphorylation by measuring upregulation of adipsin mRNA expression at 10 uM by qRT-PCR analysis; assay type: cell-based
[9] = molecular target: T3, Peroxisome proliferator-activated receptor gamma (Mus musculus); test: Partial agonist activity at PPARgamma in mouse 3T3L1 cells assessed as decrease in PPARgamma S273 phosphorylation by measuring upregulation of Car3 mRNA expression at 10 uM by qRT-PCR analysis; assay type: cell-based
[10] = molecular target: T4, Peroxisome proliferator-activated receptor gamma; test: Induction of PPARgamma-mediated adipogenesis in mouse 3T3L1 cells assessed as upregulation of Glut4 mRNA expression at 10 uM by qRT-PCR analysis; assay type: cell-based; in short: as §1
[11] = molecular target: T4, Peroxisome proliferator-activated receptor gamma; test: Induction of PPARgamma-mediated adipogenesis in mouse 3T3L1 cells assessed as increase in cell differentiation at 10 uM compound treatment renewed every 2 days and measured on day 7 by Oil-red O staining based assay; conditions: 48 h
In short: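 3T3-L1 cells were induced with DMEM/10% FBS containing 1 μg/ml insulin, 1 μM dexamethasone and 0.5 mM IBMX plus compounds (10 μM) for 48 h. They were then kept in maintenance DMEM/10% FBS with compounds, with medium renewed every 2 days. At day 7 cells were fixed in 4% formaldehyde for 30 min and stained with 0.3% Oil Red O for 1 h at 37 °C. Lipid droplets were viewed by microscopy; DMSO 0.1% final.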

| Structure (SMILES) | Emax at 24 h [1] [%] | IC50 [2] [nM] | Ki [2] [nM] | further results |
| --- | --- | --- | --- | --- |
| Cc1c(C)n(Cc2cccc(C(F)(F)F)c2)c2ccc(C(=O)NCc3ccc4c(c3)OCO4)cc12 | 32 | 16 |  |  |
| Cc1c(C)n(Cc2ccc(-c3ccccc3C(=O)O)cc2)c2ccc(C(=O)NCc3ccccn3)cc12 | 15 | 34 | 27 |  |
| COc1cc(CNC(=O)c2ccc3c(c2)c(C)c(C)n3Cc2cccc(C(F)(F)F)c2)ccc1O | 46 | 10 |  |  |
| Cc1c(C)n(Cc2ccc(-c3ccccc3C(=O)O)cc2)c2ccc(C(=O)NC3CCNCC3)cc12 | 17 | 41300 | 32200 |  |
| Cc1c(C)n(Cc2cccc(C(F)(F)F)c2)c2ccc(C(=O)NCc3ccccn3)cc12 | 59 | 185 | 144 |  |
| Cc1c(C)n(Cc2ccc(-c3ccccc3C(=O)O)cc2)c2ccc(C(=O)NCc3cccnc3)cc12 | 45 | 536 | 440 | inhibition [3]: Active |
| Cc1c(C)n(Cc2ccc(-c3ccccc3C(=O)O)cc2)c2ccc(C(=O)NCc3cccc(OCC(=O)O)c3)cc12 | 56 | 66 | 52 |  |
| Cc1c(C)n(Cc2ccc(-c3ccccc3C(=O)O)cc2)c2ccc(C(=O)NCC3CCNCC3)cc12 | 11 | 12100 | 9460 |  |
| COc1cc(CNC(=O)c2ccc3c(c2)c(C)c(C)n3Cc2ccc(-c3ccccc3C(=O)O)cc2)ccc1O | 15 | 17 | 13 | Activity [4]: Active; Activity [5]: Active; Ratio IC50 [6]: > 30; Activity [7]: Active; Activity [8]: Active; Activity [9]: Active; Activity [10]: Active; inhibition [3]: Active |
| COc1ccc(OC)c(CNC(=O)c2ccc3c(c2)c(C)c(C)n3Cc2cccc(C(F)(F)F)c2)c1 | 27 | 48 | 38 |  |
| Cc1c(C)n(Cc2ccc(-c3ccccc3C(=O)O)cc2)c2ccc(C(=O)O)cc12 | 16 | 4870 | 3800 |  |
| Cc1c(C)n(Cc2cccc(C(F)(F)F)c2)c2ccc(C(=O)N[C@@H](Cc3ccc(O)cc3)C(=O)O)cc12 | 44 | 346 | 270 |  |
| CN(CCOc1ccc(CC2SC(=O)NC2=O)cc1)c1ccccn1 (configuration not stated) [ROSIGLITAZONE] |  |  |  | Activity [5]: Active; Activity [7]: Active; Activity [10]: Active; inhibition [3]: Active; Activity [11]: Active |
| Cc1c(C)n(Cc2ccc(-c3ccccc3C(=O)O)cc2)c2ccc(C(=O)NCc3ccc4c(c3)OCO4)cc12 | 36 | 15 | 12 |  |
| Cc1c(C)n(Cc2ccc(-c3ccccc3C(=O)O)cc2)c2ccc(C(=O)NCCc3ccc(O)cc3)cc12 | 31 | 48 | 38 |  |
| Cc1c(C)n(Cc2ccc(-c3ccccc3C(=O)O)cc2)c2ccc(C(=O)NCc3ccc(S(N)(=O)=O)cc3)cc12 | 0 | 312 | 244 |  |
